Laboratory results reported in ChEMBL document CHEMBL3046730, “Broad-spectrum antimicrobial activity in vitro of the synthetic peptide D4E1” (J Agric Food Chem, 2001).
The source made the active and inactive calls. The rule behind the calls is not given here.

Assays:
Rhizoctonia solani [1] = test: Antifungal activity against Rhizoctonia solani SRRC 1443 after 48 hr by microplate assay; assay type: functional, organism-based; conditions: SRRC 1443, 48 h
In short: (§1)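 Mycelia grown in 1% PDB 48 h at 28 °C, 90 rpm, blended, adjusted to ~10⁵ fragments/mL. Fragments incubated in 24-well plates with peptide at 2–40 µM final in 1% PDB, 2 mL total, 48 h at 90 rpm. MIC recorded as lowest concentration completely inhibiting growth; three replicate experiments.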

Rhizoctonia solani [2] = test: Antifungal activity against Rhizoctonia solani SRRC 1443 assessed as thin hyphae at 20 uM after 48 hr by microscopic analysis; assay type: functional, organism-based
Berkeleyomyces basicola = test: Antifungal activity against Thielaviopsis basicola SRRC 1277 after 24 to 48 hr; assay type: functional, organism-based
In short: (§2)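 Conidia diluted to 10⁴/mL (Fusarium) or 10⁵/mL and germinated 8 h at 30 °C (A. flavus, Fusarium, P. italicum) or overnight at 22 °C. Four 50 µL aliquots spread on PDA, colonies counted after 24–48 h at 30 or 22 °C. Percent mortality vs untreated control fitted by dose–response to give IC50; MIC = complete inhibition; two experiments.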

Rhizoctonia solani [3] = test: Antifungal activity against Rhizoctonia solani SRRC 1443 assessed as jagged hyphae at 20 uM after 48 hr by microscopic analysis; assay type: functional, organism-based
Fusarium graminearum = test: Antifungal activity against Fusarium graminearum SRRC 1042 after 24 to 48 hr; assay type: functional, organism-based
In short: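 Conidia harvested in 1% PDB (pH 6.0), diluted to 10⁴ conidia/mL, pregerminated 8 h at 30 °C. Germinated conidia exposed to D4E1 in 1% PDB at 30 °C; four aliquots spread on PDA and colonies counted after 24–48 h at 30 °C. Percent mortality vs 0 µM control; IC50 from dose–response fit of two experiments; MIC = complete growth inhibition.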

Aspergillus flavus [4] = test: Antifungal activity against Aspergillus flavus 70-GFP assessed as germ tube breakage at 12.5 uM after 8 hr by microscopic analysis relative to control; assay type: functional, organism-based
In short: (§3)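 A. flavus 70-GFP conidia (10⁶/mL) incubated 8 h at 30 °C with 0–25 µM peptide in 1% PDB. Germ tube and spore morphology examined by GFP fluorescence microscopy (excitation 480 nm, emission 530 nm). Repeated twice.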

[5] = tested on: Colletotrichum destructivum; test: Antifungal activity against Colletotrichum destructivum ATCC 42492 after 24 to 48 hr; assay type: functional, organism-based; in short: as §2
Xanthomonas campestris = test: Antibacterial activity against Xanthomonas citri subsp. malvacearum race 18 after 24 to 48 hr; assay type: functional, organism-based, Xanthomonas citri pv. malvacearum
In short: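 X. campestris pv. malvacearum race 18 grown overnight in nutrient broth at 28 °C, 225 rpm, then diluted to 10⁴ CFU/mL. Exposed to D4E1 for 60 min at 28 °C. Four aliquots plated on NB and colonies counted after 24–48 h at 28 °C. Percent mortality vs 0 µM control; IC50 from dose–response curve fit; MIC = complete inhibition; tested twice.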

Aspergillus flavus [6] = test: Antifungal activity against Aspergillus flavus 70-GFP assessed as reduction in spore germination at 25 uM after 8 hr by microscopic analysis relative to control; assay type: functional; design: scale not given: the % may be the effect or the level left
In short: (§4)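 Nongerminated A. flavus 70-GFP conidia (10⁶/mL) exposed to 0–25 µM peptide in 1% PDB, 8 h at 30 °C. Proportion of germinating conidia scored; GFP fluorescence microscopy (ex 480, em 530 nm). Experiment repeated twice; one-way ANOVA with Tukey separation.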

Aspergillus flavus [7] = test: Antifungal activity against Aspergillus flavus 70-GFP assessed as vacuolization in spores at 6 uM after 8 hr by microscopic analysis relative to control; assay type: functional, organism-based; in short: as §3
Fusarium verticillioides = test: Antifungal activity against Fusarium verticillioides SRRC 1082 after 24 to 48 hr; assay type: functional, organism-based; in short: as §2
Rhizoctonia solani [8] = test: Antifungal activity against Rhizoctonia solani SRRC 1443 assessed as rough hyphae at 20 uM after 48 hr by microscopic analysis; assay type: functional, organism-based
Penicillium italicum = test: Antifungal activity against Penicillium italicum SRRC 2352 after 24 to 48 hr; assay type: functional, organism-based; in short: as §2
Phytophthora nicotianae = test: Antifungal activity against Phytophthora parasitica after 48 hr by microplate assay; assay type: functional, organism-based; in short: as §1
Verticillium dahliae = test: Antifungal activity against Verticillium dahliae SRRC 1030 after 24 to 48 hr; assay type: functional, organism-based; in short: as §2
Aspergillus flavus [9] = test: Antifungal activity against Aspergillus flavus 70-GFP assessed as reduction in spore germination at 12.5 uM after 8 hr by microscopic analysis relative to control; assay type: functional, organism-based; in short: as §4
Claviceps purpurea = test: Antifungal activity against Claviceps purpurea SRRC 118 after 24 to 48 hr; assay type: functional, organism-based; in short: as §2
Aspergillus flavus [10] = test: Antifungal activity against Aspergillus flavus 70-GFP after 24 to 48 hr; assay type: functional, organism-based
In short: (§5)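 Conidia harvested in 1% PDB (pH 6.0), diluted to 10⁵/mL and germinated before exposure to peptide in 1% PDB. Four 50 µL aliquots plated on PDA and colonies counted after 24–48 h. Percent mortality vs untreated control fitted by dose–response to give IC50; MIC = complete inhibition; each fungus tested at least twice.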

[11] = tested on: Pseudomonas amygdali pv. tabaci; test: Antibacterial activity against Pseudomonas syringae pv. tabaci after 24 to 48 hr; assay type: functional, organism-based
Rhizoctonia solani [12] = test: Antifungal activity against Rhizoctonia solani SRRC 1443 assessed as appearance of extracellular material surrounding hyphae at 20 uM after 48 hr by microscopic analysis; assay type: functional, organism-based
Aspergillus flavus [13] = test: Antifungal activity against Aspergillus flavus 70-W after 24 to 48 hr; assay type: functional, organism-based; in short: as §2
Aspergillus flavus [14] = test: Antifungal activity against Aspergillus flavus 70-GFP assessed as vacuolization in spores at 12.5 uM after 8 hr by microscopic analysis relative to control; assay type: functional, organism-based; in short: as §3
[15] = tested on: Globisporangium ultimum var. sporangiiferum; test: Antifungal activity against Pythium ultimum var. sporangiiferum after 48 hr by microplate assay; assay type: functional, organism-based; in short: as §1
Alternaria alternata = test: Antifungal activity against Alternaria alternata SRRC 1107 after 24 to 48 hr; assay type: functional, organism-based; in short: as §5
Cercospora kikuchii = test: Antifungal activity against Cercospora kikuchii SRRC 1078 after 24 to 48 hr; assay type: functional, organism-based; in short: as §2
Aspergillus flavus [16] = test: Antifungal activity against Aspergillus flavus 70-GFP assessed as thick germ tube at 25 uM after 8 hr by microscopic analysis relative to control; assay type: functional, organism-based; in short: as §3
Phytophthora cinnamomi = test: Antifungal activity against Phytophthora cinnamomi after 48 hr by microplate assay; assay type: functional, organism-based; in short: as §1
Aspergillus flavus [17] = test: Antifungal activity against Aspergillus flavus 70-GFP assessed as short germ tube at 25 uM after 8 hr by microscopic analysis relative to control; assay type: functional, organism-based; in short: as §3
Fusarium oxysporum = test: Antifungal activity against Fusarium oxysporum SRRC 187 after 24 to 48 hr; assay type: functional, organism-based; in short: as §2

**Q.** With H-FKLRAKIKVRLRAKIKL-OH as the substance, how does the MIC (Rhizoctonia solani [1]) read?
**A.** 26.7 µM

**Q.** What about the Activity (Rhizoctonia solani [2]) of the same substance?
**A.** Active

**Q.** And the IC50 (Berkeleyomyces basicola)?
**A.** 520 nM

**Q.** What about the MIC (Berkeleyomyces basicola) of the same substance?
**A.** 6 µM

**Q.** And the Activity (Rhizoctonia solani [3])?
**A.** Active

**Q.** And the IC50 (Fusarium graminearum)?
**A.** 2100 nM

**Q.** And the MIC (Fusarium graminearum)?
**A.** 25 µM

**Q.** And the Activity (Aspergillus flavus [4])?
**A.** Active

**Q.** What about the IC50 [5] of the same substance?
**A.** 13000 nM

**Q.** And the MIC [5]?
**A.** 25 µM

**Q.** What about the IC50 (Xanthomonas campestris) of the same substance?
**A.** 190 nM

**Q.** What about the MIC (Xanthomonas campestris) of the same substance?
**A.** 1.25 µM

**Q.** What about the Activity (Aspergillus flavus [6]) of the same substance?
**A.** >75%

**Q.** And the Activity (Aspergillus flavus [7])?
**A.** Active

**Q.** And the IC50 (Fusarium verticillioides)?
**A.** 880 nM

**Q.** And the MIC (Fusarium verticillioides)?
**A.** 12.5 µM

**Q.** What about the Activity (Rhizoctonia solani [8]) of the same substance?
**A.** Active

**Q.** And the IC50 (Penicillium italicum)?
**A.** 5920 nM

**Q.** What about the MIC (Penicillium italicum) of the same substance?
**A.** 25 µM

**Q.** What about the MIC (Phytophthora nicotianae) of the same substance?
**A.** 4.67 µM

**Q.** What about the IC50 (Verticillium dahliae) of the same substance?
**A.** 600 nM

**Q.** What about the MIC (Verticillium dahliae) of the same substance?
**A.** 5.25 µM

**Q.** And the Activity (Aspergillus flavus [9])?
**A.** Active

**Q.** What about the IC50 (Claviceps purpurea) of the same substance?
**A.** 1600 nM

**Q.** And the MIC (Claviceps purpurea)?
**A.** 20 µM

**Q.** And the IC50 (Aspergillus flavus [10])?
**A.** 11000 nM

**Q.** What about the MIC (Aspergillus flavus [10]) of the same substance?
**A.** 25 µM

**Q.** And the IC50 [11]?
**A.** 520 nM

**Q.** And the MIC [11]?
**A.** 2.25 µM

**Q.** What about the Activity (Rhizoctonia solani [12]) of the same substance?
**A.** Active

**Q.** And the IC50 (Aspergillus flavus [13])?
**A.** 7750 nM

**Q.** And the MIC (Aspergillus flavus [13])?
**A.** 25 µM

**Q.** And the Activity (Aspergillus flavus [14])?
**A.** Active

**Q.** And the MIC [15]?
**A.** 13.3 µM

**Q.** And the IC50 (Alternaria alternata)?
**A.** 12400 nM

**Q.** And the MIC (Alternaria alternata)?
**A.** 25 µM

**Q.** And the IC50 (Cercospora kikuchii)?
**A.** 8670 nM

**Q.** And the MIC (Cercospora kikuchii)?
**A.** 25 µM

**Q.** What about the Activity (Aspergillus flavus [16]) of the same substance?
**A.** Active

**Q.** What about the MIC (Phytophthora cinnamomi) of the same substance?
**A.** 4.67 µM

**Q.** And the Activity (Aspergillus flavus [17])?
**A.** Active

**Q.** And the IC50 (Fusarium oxysporum)?
**A.** 2050 nM

**Q.** What about the MIC (Fusarium oxysporum) of the same substance?
**A.** 12.5 µM
